Assay results published in ChEMBL document CHEMBL1139384, “First Cdc7 kinase inhibitors: pyrrolopyridinones as potent and orally active antitumor agents. 2. Lead discovery” (J Med Chem, 2009).
pIC50: −log10 of the molar value.

Tests used:
A2780 [1] = assay: Antiproliferative activity against human A2780 cells after 72 hrs by luciferase based assay; assay type: functional, cell-based
[2] = molecular target: Cell division cycle 7-related protein kinase (Homo sapiens, UniProt O00311); assay: Inhibition of human Cdc7 assessed as inhibition of rate of phosphorylation of Mcm2 protein
[3] = molecular target: Cyclin-dependent kinase 9 (Homo sapiens, UniProt P50750); assay: Inhibition of CDK9
COLO 205 = assay: Antiproliferative activity against human COLO205 cells after 72 hrs by luciferase based assay; assay type: functional, cell-based; conditions: COLO 205, 72 h
[4] = Apparent permeability by PAMPA method; assay type: ADME; conditions: read-out: permeability
A2780 [5] = assay: Antitumor activity against human A2780 cells xenografted in CDI nu/nu mouse assessed as tumor growth inhibition at 60 mg/kg, po administered for 10 days; assay type: functional; conditions: A2780, 240 h, read-out: TGI
HT-29 = assay: Antiproliferative activity against human HT-29 cells after 72 hrs by luciferase based assay; assay type: functional, cell-based; conditions: HT-29, 72 h
In short: (§1)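 Cells seeded at 2500–5000/well in complete medium (RPMI1640, McCoy's or DMEM with 10% FCS, by line); compound added after 24 h, 72 h at 37 °C, 5% CO2.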

OPM-2 = assay: Antiproliferative activity against human OPM2 cells after 72 hrs by luciferase based assay; assay type: functional, cell-based; conditions: OPM-2, 72 h; in short: as §1
[6] = Antiproliferative activity against human NCI-H929 cells after 72 hrs by luciferase based assay; assay type: functional, cell-based; conditions: NCI-H929, 72 h; in short: as §1
Rattus norvegicus = assay: Antitumor activity against DMBA-induced mammary carcinoma in CD OFA rat assessed as duration of tumor stabilization maintenance at 20 mg/kg, po administered for 10 days; assay type: functional
In short: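 DMBA tumors induced in female CD OFA rats by single intragastric 20 mg DMBA in sesame oil; after about 50 days, rats with a mammary tumor of at least 1 cm given 20 mg/kg orally twice daily for 10 days in glucose solution, or vehicle; 10 per group; tumor volume by Vernier calipers.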

L-363 = assay: Antiproliferative activity against human L363 cells after 72 hrs by luciferase based assay; assay type: functional, cell-based; conditions: L-363, 72 h; in short: as §1
NHDF = assay: Antiproliferative activity against human NHDF cells after 72 hrs by luciferase based assay; assay type: cell-based
[7] = Antiproliferative activity against human SW403 cells after 72 hrs by luciferase based assay; assay type: functional, cell-based; conditions: SW-403, 72 h; in short: as §1
MCF7 = assay: Antiproliferative activity against human MCF7 cells after 72 hrs by luciferase based assay; assay type: functional, cell-based; conditions: MCF7, 72 h
[8] = Antiproliferative activity against human […] cells after 72 hrs by luciferase based assay; assay type: functional, cell-based; in short: as §1
SW48 = assay: Antiproliferative activity against human SW48 cells after 72 hrs by luciferase based assay; assay type: functional, cell-based; conditions: SW48, 72 h; in short: as §1
[9] = Oral bioavailability in nu/nu mouse at 10 mg/kg administered as single dose; assay type: ADME, organism-based; conditions: in vivo
In short: (§2)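 Overnight-fasted male Nu/Nu mice got a single 10 mg/kg dose in 5% dextrose, iv or po, three mice per route. Saphenous blood was drawn at 0.083 (iv) or 0.25 (po), 0.5, 1, 6 and 24 h. Plasma was assayed by LC/MS/MS and analysed noncompartmentally. Tmax is the observed peak time, Vss = CL·MRT, and F is the ratio of dose-normalized AUC∞ po/iv.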

[10] = AUC (0 to infinity) in nu/nu mouse at 10 mg/kg, iv administered as single dose; assay type: ADME, organism-based; parameters: dose 10 mg/kg, route intravenous, time infinity; conditions: plasma
In short: (§3)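 Single iv or oral dose in 5% dextrose to overnight-fasted animals. Nu/Nu mice: males, 3 per route, saphenous bleeds to 24 h. Han-Wistar rats: males, 3 per route, jugular bleeds to 24 h. Beagle dogs: 2 per sex, iv and po crossover 2 weeks apart, jugular bleeds to 48 h. Plasma by LC/MS/MS; noncompartmental parameters, AUC by linear trapezoid with extrapolation.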

[11] = Tmax in nu/nu mouse at 10 mg/kg, po administered as single dose; assay type: ADME, organism-based; parameters: dose 10 mg/kg, route oral; conditions: in vivo; in short: as §2
[12] = Volume of distribution at steady state in nu/nu mouse at 10 mg/kg, iv administered as single dose; assay type: ADME, organism-based; parameters: dose 10 mg/kg, route intravenous; conditions: in vivo, read-out: Vdss; in short: as §2
[13] = Half life in nu/nu mouse at 10 mg/kg, po administered as single dose; assay type: ADME, organism-based; parameters: dose 10 mg/kg, route oral; conditions: in vivo; in short: as §3
[14] = Clearance in nu/nu mouse at 10 mg/kg, iv administered as single dose; assay type: ADME, organism-based; parameters: dose 10 mg/kg, route intravenous; conditions: in vivo; in short: as §3
[15] = Solubility in pH 7.0 buffer
[16] = Half life in nu/nu mouse at 10 mg/kg, iv administered as single dose; assay type: ADME, organism-based; parameters: dose 10 mg/kg, route intravenous; conditions: in vivo; in short: as §3
[17] = Cmax in nu/nu mouse at 10 mg/kg, po administered as single dose; assay type: ADME, organism-based; parameters: dose 10 mg/kg, route oral; conditions: in vivo; in short: as §3
[18] = AUC (0 to infinity) in nu/nu mouse at 10 mg/kg, po administered as single dose; assay type: ADME, organism-based; parameters: time infinity, dose 10 mg/kg, route oral; conditions: plasma; in short: as §3
[19] = Cmax in nu/nu mouse at 10 mg/kg, iv administered as single dose; assay type: ADME, organism-based; parameters: dose 10 mg/kg, route intravenous; conditions: in vivo; in short: as §3
[20] = Metabolic stability in human hepatocytes expressing CYP3A4 assessed as drug remaining after 1 hr; assay type: ADME, cell-based, Hepatocyte; conditions: read-out: Stability
Hepatocyte = assay: Metabolic stability in rat hepatocytes assessed as intrinsic clearance at 1 uM; assay type: cell-based; conditions: Liver

Chain of Cyclin-dependent kinase 9 (P50750 whole entry): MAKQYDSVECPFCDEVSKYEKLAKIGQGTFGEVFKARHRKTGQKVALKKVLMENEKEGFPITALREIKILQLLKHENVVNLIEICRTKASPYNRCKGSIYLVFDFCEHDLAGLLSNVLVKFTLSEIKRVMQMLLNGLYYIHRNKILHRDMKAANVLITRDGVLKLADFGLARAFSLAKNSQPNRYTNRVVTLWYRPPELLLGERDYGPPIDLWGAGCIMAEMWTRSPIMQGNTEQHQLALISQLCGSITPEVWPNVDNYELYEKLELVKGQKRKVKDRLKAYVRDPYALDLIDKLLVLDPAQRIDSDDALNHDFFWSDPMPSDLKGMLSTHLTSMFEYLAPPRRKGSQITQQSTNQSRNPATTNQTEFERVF
Chain of Cell division cycle 7-related protein kinase (O00311 whole entry): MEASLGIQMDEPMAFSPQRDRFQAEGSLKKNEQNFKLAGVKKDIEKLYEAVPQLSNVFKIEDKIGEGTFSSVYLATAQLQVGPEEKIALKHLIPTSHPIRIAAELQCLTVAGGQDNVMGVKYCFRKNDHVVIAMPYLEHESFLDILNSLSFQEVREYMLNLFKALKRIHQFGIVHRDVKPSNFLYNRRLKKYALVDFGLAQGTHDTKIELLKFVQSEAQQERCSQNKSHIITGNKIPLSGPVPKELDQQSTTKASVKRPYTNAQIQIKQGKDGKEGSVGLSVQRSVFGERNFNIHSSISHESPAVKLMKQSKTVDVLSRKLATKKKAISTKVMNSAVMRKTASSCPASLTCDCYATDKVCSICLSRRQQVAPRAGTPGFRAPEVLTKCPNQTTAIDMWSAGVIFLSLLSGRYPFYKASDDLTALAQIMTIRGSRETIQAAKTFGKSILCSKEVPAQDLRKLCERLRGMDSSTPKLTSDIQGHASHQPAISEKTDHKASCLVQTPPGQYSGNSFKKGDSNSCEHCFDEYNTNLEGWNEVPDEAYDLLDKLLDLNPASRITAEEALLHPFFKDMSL

| SMILES | pIC50 (A2780 [1]; Homo sapiens, A2780, 72 h) | pIC50 [2] | further results |
| --- | --- | --- | --- |
| CC(C)CC1Cc2[nH]c(-c3ccnc(N)n3)cc2C(=O)N1 (stereo not given) | 5.80 | 8.10 |  |
| CC1(C)CNC(=O)c2cc(-c3ccncc3)[nH]c21 | 6.70 |  |  |
| O=C1NCC(c2ccccc2)c2[nH]c(-c3ccncc3)cc21 (stereo not given) | 5.40 | 7.70 |  |
| Nc1nccc(-c2cc3c([nH]2)C(CCOCc2ccccc2)CNC3=O)n1 (stereo not given) | 6.40 | 8.15 |  |
| O=C1NCCc2[nH]c(-c3ccncc3)cc21 | 5.96 |  | pIC50 (COLO 205): 5.82; Papp [4]: 1.84 ×10⁻⁶ cm/s; inhibition in vivo at 60 mg/kg (A2780 [5]): 50%; pIC50 (HT-29): 5.30; pIC50 (OPM-2): 5.35; pIC50 [6]: 5.74; Activity (Rattus norvegicus): 25 days; pIC50 (L-363): 5.80; pIC50 (NHDF): 5.80; pIC50 [7]: 6.00; pIC50 (MCF7): 5.89; pIC50 [8]: 6.00; pIC50 (SW48): 5.92 |
| CC(C)C1CNC(=O)c2cc(-c3ccncc3)[nH]c21 (stereo not given) | 6.30 | 8.00 |  |
| CCC1(CC)CNC(=O)c2cc(-c3ccncc3)[nH]c21 | 6.70 | 8.22 |  |
| Nc1nccc(-c2cc3c([nH]2)C(C2CCC2)CNC3=O)n1 (stereo in doubt; 88) |  | 8.30 | pIC50 (A2780 [1]; a2780): 6.52 |
| CC1CNC(=O)c2cc(-c3ccncc3)[nH]c21 (stereo not given) | 6.22 | 8.00 |  |
| CC(C)C1Cc2[nH]c(-c3ccnc(N)n3)cc2C(=O)N1 (stereo not given) | 5.89 | 7.92 |  |
| Nc1nccc(-c2cc3c([nH]2)C(CCC(F)(F)F)CNC3=O)n1 (stereo in doubt; 93-1) |  | 7.92 | pIC50 (A2780 [1]; a2780): 6.00; pIC50 [3]: 6.66 |
| Nc1nccc(-c2cc3c([nH]2)C(CCCO)CNC3=O)n1 (stereo not given) | 5.22 | 7.92 |  |
| O=C1N[C@@H](COCc2ccccc2)Cc2[nH]c(-c3ccncc3)cc21 | 5.32 | 7.36 |  |
| Nc1nccc(-c2cc3c([nH]2)C(CCC(F)(F)F)CNC3=O)n1 (stereo in doubt; 93-2) |  |  | CL (mL.min-1.kg-1) (Hepatocyte): 8.33 |
| CC1(C)Cc2[nH]c(-c3ccncc3)cc2C(=O)N1 | 5.92 | 7.49 |  |
| Nc1nccc(-c2cc3c([nH]2)CCNC3=O)n1 | 5.77 |  | pIC50 [3]: 7.54 |

More lines, main results first:

| pIC50 (A2780 [1]; Homo sapiens, A2780, 72 h) | pIC50 [2] | SMILES | further results |
| --- | --- | --- | --- |
| 6.40 | 8.30 | CCC1CNC(=O)c2cc(-c3ccnc(N)n3)[nH]c21 (stereo in doubt; 86-2) | pIC50 [3]: 7.77 |
| 6.70 | 8.30 | CCC1(CC)CNC(=O)c2cc(-c3ccnc(N)n3)[nH]c21 |  |
| 6.22 | 8.70 | O=C1NCC(CCF)c2[nH]c(-c3ccncc3)cc21 (stereo not given) |  |
|  | 8.40 | CCC1CNC(=O)c2cc(-c3ccnc(N)n3)[nH]c21 (stereo in doubt; 86-1) | bioavailability [9]: 74%; AUC(0-inf) [10]: 4.9 µM·h; Tmax [11]: 20.4 min; Vd [12]: 1.5 L/kg; half-life [13]: 78 min; clearance [14]: 125 mL/min/kg; solubility [15]: > 225 µM; pIC50 [3]: 7.14; half-life [16]: 12 min; Cmax [17]: 2.7 µM; AUC(0-inf) [18]: 3.6 µM·h; Cmax [19]: 12.6 µM; remaining at 1 h [20]: 99% |
|  | 8.40 | CC(C)C1CNC(=O)c2cc(-c3ccnc(N)n3)[nH]c21 (stereo in doubt; 87) | pIC50 (A2780 [1]; a2780): 6.40 |
| 5.96 | 8.40 | Nc1nccc(-c2cc3c([nH]2)C(CCO)CNC3=O)n1 (stereo not given) |  |
| 6.30 | 8.52 | O=C1NCC(C2CCC2)c2[nH]c(-c3ccncc3)cc21 (stereo not given) |  |
